The subject of test [1] is Cavia porcellus. The test is described as follows: Mean collapse time after pretreatment with compound divided by mean collapse time of untreated control animals at 50 mg/kg po dose. The test is classed as functional. Summed up: (§1)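 Modified Herxheimer test in conscious sensitized guinea pigs, 4-5 per group. Compound was given orally at 25, 50 or 100 mg/kg 2 or 4 h before antigen challenge. Some groups also received mepyramine 0.5 mg/kg sc 0.5 h before challenge. D = mean collapse time of treated/untreated controls; M+D = mean collapse time of compound+mepyramine/mepyramine-dosed controls.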

For test [2], the species on record is Cavia porcellus. The test is described as follows: Compound was tested for the inhibition of histamine release from sensitized guinea pig chopped lung upon antigen challenge at 10 ug/mL. The test is classed as functional. An outline of the steps: (§2)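 Guinea pigs sensitized to ovalbumin; lungs taken 3 weeks later, perfused with Tyrode, chopped into 0.5-mm cubes. 100-mg aliquots in Tyrode were preincubated 5 min at 37 °C, then compound or Tyrode and ovalbumin (5 mg in 0.1 mL) were added. Incubation was 15 min at 37 °C with rocking, and supernatant was bioassayed. Unchallenged control gave spontaneous release. Values are % inhibition, mean of ≥4 samples; Student's t-test.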

The species entered for test [3] is Cavia porcellus. As to the kind of experiment: Inhibition of slow reacting substance of anaphylaxis (SRS-A) release from sensitized guinea pig chopped lung upon antigen challenge at 10 ug/mL. It is filed as functional. Summed up:
as §2

The test system of test [4] is Cavia porcellus. As to the kind of experiment: Mean collapse time after pretreatment with compound and mepyramine divided by mean collapse time of mepyramine-dosed control animals at 50 mg/kg po dose. It is filed as functional. An outline of the steps:
as §1

Test [5] concerns Cavia porcellus. As to the kind of experiment: Time of dosing of compound before antigen challenge in conscious sensitized guinea pig at 50 mg/kg po dose. The test is classed as functional. Summed up:
as §1

Test [6] has as its system Cavia porcellus. The test is described as follows: Mean collapse time after pretreatment with compound and mepyramine divided by mean collapse time of mepyramine-dosed control animals at 100 mg/kg po dose. It is filed as functional. An outline of the steps:
as §1

For test [7], the system named is Cavia porcellus. The test is described as follows: Mean collapse time after pretreatment with compound divided by mean collapse time of untreated control animals at 100 mg/kg po dose. It is filed as functional. An outline of the steps:
as §1

The test system of test [8] is Cavia porcellus. The test is described as follows: Time of dosing of compound before antigen challenge in conscious sensitized guinea pig at 100 mg/kg po dose. The test is classed as functional. Summed up: as §1
The species entered for test [9] is Cavia porcellus. As to the kind of experiment: Inhibition of slow reacting substance of anaphylaxis (SRS-A) release from sensitized guinea pig chopped lung upon antigen challenge. The test is classed as functional. An outline of the steps:
as §2

Test [10] is filed under the species Homo sapiens. As to the kind of experiment: Inhibition of Histamine mediator release form passively sensitized human lung upon antigen challenge at 10(ug/mL) dose:
It is filed as functional. An outline of the steps:
(§3)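 Healthy human lung from carcinoma surgery was chopped into 0.5-mm cubes and passively sensitized 18 h at 18 °C with atopic serum from cocksfoot-pollen-allergic patients. Tissue was preincubated 5 min with compound, challenged with pollen extract (0.1 mL, 1000 noon units) and incubated as for guinea pig lung. Supernatant was bioassayed on guinea pig ileum, with mepyramine-treated (0.4 μg/mL) ileum for SRS-A. Values are % inhibition of mediator release.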

The species entered for test [11] is Homo sapiens. As to the kind of experiment: Inhibition of Slow reacting substance of anaphylaxis (SRS-A) mediator release form passively sensitized human lung upon antigen challenge at 10(ug/mL) dose:
It is filed as functional. Summed up: as §3

Test [12] deals with Cavia porcellus. The test is described as follows: Effect on bronchospasm in conscious sensitized guinea pig upon antigen challenge (herxheimer) at 25 mg/kg po dose. It is filed as functional, Bronchiole. An outline of the steps: as §1
Test [13] is filed under the species Cavia porcellus. The test is described as follows: Inhibition of histamine release from sensitized guinea pig chopped lung upon antigen challenge at 10 ug/mL. It is filed as functional. An outline of the steps:
as §2

Test [14] concerns Cavia porcellus. As to the kind of experiment: Mean collapse time after pretreatment with compound and mepyramine divided by mean collapse time of mepyramine-dosed control animals at 25 mg/kg po dose. It is filed as functional. Summed up:
as §1

Test [15] has as its system Cavia porcellus. The test is described as follows: Mean collapse time after pretreatment with compound divided by mean collapse time of untreated control animals at 25 mg/kg po dose. The test is classed as functional. Summed up:
as §1

The species named for test [16] is Homo sapiens. The test is described as follows: Inhibition of Histamine mediator release form passively sensitized human lung upon antigen challenge at 10 ug/mL dose. The test is classed as functional. Summed up: as §3
For test [17], the species on record is Homo sapiens. As to the kind of experiment: Inhibition of Histamine mediator release form passively sensitized human lung upon antigen challenge at 1 ug/mL dose. It is filed as functional. Summed up:
as §3

Test [18] is filed under the species Homo sapiens. The test is described as follows: Inhibition of Slow reacting substance of anaphylaxis (SRS-A) mediator release form passively sensitized human lung upon antigen challenge at 10 ug/mL dose. It is filed as functional. An outline of the steps: as §3
The species named for test [19] is Homo sapiens. The test is described as follows: Inhibition of Slow reacting substance of anaphylaxis (SRS-A) mediator release form passively sensitized human lung upon antigen challenge at 1 ug/mL dose. The test is classed as functional. An outline of the steps: as §3
Test [20] deals with Cavia porcellus. The test is described as follows: Time of dosing of compound before antigen challenge in conscious sensitized guinea pig at 25 mg/kg po dose. The test is classed as functional. An outline of the steps: as §1
Test [21] relates to Cavia porcellus. As to the kind of experiment: Mean collapse time after pretreatment with compound and mepyramine divided by mean collapse time of mepyramine-dosed control animals at 2 mg/kg po dose. It is filed as functional.
For test [22], the system named is Cavia porcellus. As to the kind of experiment: Mean collapse time after pretreatment with compound divided by mean collapse time of untreated control animals at 2 mg/kg po dose. It is filed as functional.
Test [23] deals with Cavia porcellus. The test is described as follows: Time of dosing of compound before antigen challenge in conscious sensitized guinea pig at 2 mg/kg po dose. It is filed as functional.

Turning to `CCc1ccc(O)c(C(=O)c2ccsc2)c1`, the Activity in the test on Cavia porcellus [1] was 0.8; in the test on Cavia porcellus [4] it was 2.3. The Inhibition (as a rule, how much of the control response was suppressed) in the test filed under Cavia porcellus [2] turned out to be 37%; in the test listed under Cavia porcellus [3], 26%. Moreover, the Time in the test on Cavia porcellus [5] (dose 50 mg/kg) was 2 h.

On to `CCc1ccc(C(=O)c2ccc(F)cc2)c(O)c1`, for which the Activity in the test with Cavia porcellus [1] is on record as 1.3; in the test with Cavia porcellus [6] it was 2.3; in the test on Cavia porcellus [4], 2.8; in the test with Cavia porcellus [7], 1.2. For the same compound, the Inhibition in the test filed under Cavia porcellus [3] is reported as 5%. Also, the Time in the test with Cavia porcellus [8] worked out at 2 h.

Regarding `CCc1ccc(O)c(S(=O)(=O)c2ccc(Cl)cc2)c1`, the Inhibition in the test listed under Cavia porcellus [9] turned out to be 19%.

On to `C=C(c1ccc(C)cc1)c1cc(CC)ccc1O`, for which the Activity was determined as 1 in the test on Cavia porcellus [1] and 3.5 with Cavia porcellus [4]. Besides, the Inhibition came to 0% in the test listed under Cavia porcellus [3], 0% in the test filed under Homo sapiens [10] and 84% in the test filed under Homo sapiens [11].

Consider `CCc1ccc(O)c(C(=O)c2ccc(Cl)cc2)c1`, for which the “Time of dosing before antigen challenge.” value in the test on Cavia porcellus [12] is 4 h. The Inhibition in the test filed under Cavia porcellus [13] came out at 3%; in the test filed under Cavia porcellus [3], 51%; in the test filed under Homo sapiens [16], 0%; in the test listed under Homo sapiens [17] it was 0%; in the test filed under Homo sapiens [18], 100%; in the test listed under Homo sapiens [19], 74%. The Activity in the test with Cavia porcellus [6] was determined as 1.8; in the test on Cavia porcellus [14] it was 2.7; in the test with Cavia porcellus [7], 1.4; in the test on Cavia porcellus [15], 0.8. Moreover, the Time with Cavia porcellus [8] is 2 h.

For `CCc1ccc(O)c([S+]([O-])c2ccc(Cl)cc2)c1` (stereo not given), the Activity with Cavia porcellus [1] is reported as 1; with Cavia porcellus [14], 1.7; in the test with Cavia porcellus [4], 1.7; with Cavia porcellus [15], 1.3. The Inhibition is recorded as 26% in the test filed under Cavia porcellus [13]; 48% in the test listed under Cavia porcellus [3]; 31% in the test listed under Homo sapiens [16]; 0% in the test filed under Homo sapiens [17]; 99% in the test listed under Homo sapiens [18]; 69% in the test filed under Homo sapiens [19]. Besides, the Time is 4 h with Cavia porcellus [20] and 2 h with Cavia porcellus [5] (dose 50 mg/kg).

Take `CCc1ccc(O)c(S(=O)(=O)c2ccccc2)c1`: the Inhibition in the test filed under Cavia porcellus [9] worked out at 0%.

Consider `CCc1ccc(OC)c(C(O)c2ccc(Cl)cc2)c1` (stereo not given), for which the Inhibition in the test filed under Cavia porcellus [3] is 14%. Besides, the Activity with Cavia porcellus [14] came to 2.7; in the test with Cavia porcellus [15], 0.8. In the test on Cavia porcellus [5] (dose 25 mg/kg, in the assay text read “at 25 mg/kg po dose” for “at 50 mg/kg po dose”), the Time was determined as 2 h.

For `CN1CCC(=C2c3ccccc3CC(=O)c3sccc32)CC1` [KETOTIFEN], the Inhibition in the test listed under Cavia porcellus [13] is listed as 37%; in the test listed under Cavia porcellus [3] it was 38%; in the test filed under Homo sapiens [16], 23%; in the test listed under Homo sapiens [17], 0%; in the test filed under Homo sapiens [18], 100%; in the test listed under Homo sapiens [19] it was 51%. Moreover, the Activity with Cavia porcellus [21] worked out at 3.1; with Cavia porcellus [22], 4.2. In the test with Cavia porcellus [23], the Time came out at 2 h.

For the origin of these results see ChEMBL document CHEMBL1123797, “Antianaphylactic benzophenones and related compounds” (1987).
